Measured values published in ChEMBL document CHEMBL1129660, “Studies on 6-aminoquinolones: synthesis and antibacterial evaluation of 6-amino-8-methylquinolones” (J Med Chem, 1996).
Converted amounts (≈) assume the structure as drawn.

Key:
Bacteria = test: Geometric mean of antibacterial activity (Gram +ve bacteria) of the compound; assay type: functional
Method in brief: (§1)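 Geometric means calculated from agar-dilution MICs (µg/mL), taken separately across the five Gram-positive and the eight Gram-negative panel strains.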

[1] = Geometric mean of antibacterial activity (Gram -ve bacteria) of the compound; assay type: functional; method in brief: as §1
Proteus vulgaris = test: Antibacterial activity tested against Proteus vulgaris CNUR 5; assay type: functional
Method in brief: (§2)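 MICs (µg/mL) determined by conventional agar dilution against a panel of eight Gram-negative and five Gram-positive reference strains.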

Providencia stuartii = test: Antibacterial activity tested against Providencia stuartii CNUR 5; assay type: functional; method in brief: as §2
Pseudomonas aeruginosa = test: Antibacterial activity tested against P. ae (Pseudomonas aeruginosa) ATCC 9027; assay type: functional; method in brief: as §2
Mus musculus [2] = test: Efficacy against Septicemia caused by Staphylococcus aureus in mice by Oral administration; assay type: functional
Method in brief: (§3)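 S. aureus Smith ATCC19636, overnight brain-heart infusion culture diluted in 5% mucin, given i.p. (0.5 mL) to male and female CD-1 mice (18-22 g). Single s.c. or oral dose within 10 min of infection, drug in DMSO/0.5% methocel or as suspension. 3-5 dose groups of six mice; ED50 with 95% limits by Spearman-Kärber from day-7 survival.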

Staphylococcus aureus [3] = test: Antibacterial activity against Staphylococcus aureus ATCC 6538; assay type: functional; method in brief: as §2
Staphylococcus aureus [4] = test: Antibacterial activity against Staphylococcus aureus MPR 5; assay type: functional; method in brief: as §2
Mus musculus [5] = test: Efficacy against Septicemia caused by Staphylococcus aureus in mice by subcutaneous administration; assay type: functional; conditions: sc; method in brief: as §3
Enterococcus faecalis [6] = test: Antibacterial activity tested against Streptococcus faecalis LEP Br; assay type: functional; method in brief: as §2
[7] = test system: Staphylococcus epidermidis; test: Antibacterial activity tested against Staphylococcus epidermidis CPHL A2; assay type: functional; method in brief: as §2
[8] = test system: Staphylococcus epidermidis; test: Antibacterial activity tested against Staphylococcus epidermidis HCF Berset C; assay type: functional; method in brief: as §2
Enterococcus faecium [9] = test: microbe, parasite or virus in culture
Enterococcus faecalis [10] = test: microbe, parasite or virus in culture
Staphylococcus aureus [11] = test: microbe, parasite or virus in culture
Staphylococcus aureus [12] = test: microbe, parasite or virus in culture; remark: listed apart in the source
Enterococcus faecium [13] = test: Antibacterial activity tested against Enterococcus faecium; Range is 0.25-4 ug/mL; assay type: functional
Escherichia coli [14] = test: Antibacterial activity tested against Escherichia coli ATCC 8739; assay type: functional; method in brief: as §2
Enterococcus faecalis [15] = test: Antibacterial activity tested against Enterococcus faecalis; Range is 0.25-0.5 ug/mL; assay type: functional
Escherichia coli [16] = test: Antibacterial activity tested against Escherichia coli ISF 432; assay type: functional; method in brief: as §2
Escherichia coli [17] = test: Inhibitory activity against gyrase supercoiling activity from Escherichia coli; assay type: functional
Method in brief: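 Inhibition of DNA gyrase supercoiling activity, by a previously described protocol with slight modifications. IC50 derived by densitometric quantification of the supercoiled DNA peak in an agarose gel.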

Enterobacter cloacae = test: Antibacterial activity tested against Enterobacter cloacae OMNFI 174; assay type: functional
Klebsiella pneumoniae = test: Antibacterial activity tested against Klebsiella pneumoniae (Klebsiella pneumoniae) ATCC 10031; assay type: functional; method in brief: as §2
Shigella = test: Antibacterial activity tested against Shigella enteritidis; assay type: functional; method in brief: as §2
Staphylococcus aureus [18] = test: Antibacterial activity tested against Staphylococcus aureus Methicillin-and Ciprofloxacin resistants; Range is 4-32 ug/mL; assay type: functional
Staphylococcus aureus [19] = test: Antibacterial activity tested against Staphylococcus aureus; Range is 0.06-0.13 ug/mL; assay type: functional
Streptococcus pneumoniae [20] = test: Antibacterial activity tested against Streptococcus pneumoniae; Range is 0.5-2 ug/mL; assay type: functional
Enterococcus faecium [21] = test: Antibacterial activity tested against Enterococcus faecium; Range is 0.13-2 ug/mL; assay type: functional
Enterococcus faecalis [22] = test: Antibacterial activity tested against Enterococcus faecalis; Range is 0.13-0.25 ug/mL; assay type: functional
Staphylococcus aureus [23] = test: Antibacterial activity tested against Staphylococcus aureus Methicillin-and Ciprofloxacin resistants; Range is 1-2 ug/mL; assay type: functional
Streptococcus pneumoniae [24] = test: Antibacterial activity tested against Streptococcus pneumoniae; Range is 1-2 ug/mL; assay type: functional
Staphylococcus aureus [25] = test: Antibacterial activity tested against Staphylococcus aureus; Range is 0.016-0.13 ug/mL; assay type: functional

Compound O=C(O)c1cn(C2CC2)c2cc(N3CCNCC3)c(F)cc2c1=O [CIPROFLOXACIN] has a Geometric mean (Bacteria) of 0.092, a Geometric mean [1] of 0.033 and an MIC (Proteus vulgaris) of 0.5 µg/mL (≈ 1.51 µM). The MIC (Providencia stuartii) was 0.06 µg/mL (≈ 0.181 µM), the MIC (Pseudomonas aeruginosa) was 0.06 µg/mL (≈ 0.181 µM) and the ED50 (Mus musculus [2]) was 7 mg/kg. For the same compound, the MIC (Staphylococcus aureus [3]) was 0.06 µg/mL (≈ 0.181 µM), the MIC (Staphylococcus aureus [4]) was 0.06 µg/mL (≈ 0.181 µM) and the ED50 (Mus musculus [5]) was 0.9 mg/kg. The MIC (Enterococcus faecalis [6]) was 0.5 µg/mL (≈ 1.51 µM), the MIC [7] was 0.06 µg/mL (≈ 0.181 µM) and the MIC [8] was 0.06 µg/mL (≈ 0.181 µM). It also gave an MIC (Enterococcus faecium [9]) of 1 µg/mL (≈ 3.02 µM), an MIC (Enterococcus faecalis [10]) of 0.5 µg/mL (≈ 1.51 µM) and an MIC (Staphylococcus aureus [11]) of 4 µg/mL (≈ 12.1 µM). It also gave an MIC (Staphylococcus aureus [12]) of 0.13 µg/mL (≈ 0.392 µM).
Cc1c(N2CCC(O)CC2)c(N)cc2c(=O)c(C(=O)O)cn(C3CC3)c12 showed an MIC (Enterococcus faecium [13]) of 0.25 µg/mL (≈ 0.699 µM), an MIC (Escherichia coli [14]) of 1 µg/mL (≈ 2.8 µM) and an MIC (Enterococcus faecalis [15]) of 0.25 µg/mL (≈ 0.699 µM). It also gave an MIC (Escherichia coli [16]) of 0.03 µg/mL (≈ 0.0839 µM), an IC50 (Escherichia coli [17]) of 5.74 µg/mL (≈ 16.1 µM) and an MIC (Enterobacter cloacae) of 0.5 µg/mL (≈ 1.4 µM). It also gave a Geometric mean (Bacteria) of 0.106, a Geometric mean [1] of 0.495 and an MIC (Klebsiella pneumoniae) of 0.03 µg/mL (≈ 0.0839 µM). The MIC (Proteus vulgaris) was 16 µg/mL (≈ 44.8 µM), the MIC (Providencia stuartii) was 1 µg/mL (≈ 2.8 µM) and the MIC (Pseudomonas aeruginosa) was 2 µg/mL (≈ 5.6 µM). It also gave an MIC (Shigella) of 0.25 µg/mL (≈ 0.699 µM), an MIC (Staphylococcus aureus [3]) of 0.06 µg/mL (≈ 0.168 µM) and an MIC (Staphylococcus aureus [4]) of 0.125 µg/mL (≈ 0.35 µM). For the same compound, the MIC (Staphylococcus aureus [18]) was 4 µg/mL (≈ 11.2 µM), the MIC (Staphylococcus aureus [19]) was 0.06 µg/mL (≈ 0.168 µM) and the MIC (Enterococcus faecalis [6]) was 0.5 µg/mL (≈ 1.4 µM). For the same compound, the MIC [7] was 0.06 µg/mL (≈ 0.168 µM), the MIC [8] was 0.06 µg/mL (≈ 0.168 µM) and the MIC (Streptococcus pneumoniae [20]) was 0.5 µg/mL (≈ 1.4 µM).
In the case of Cc1c(N2CCC(C)CC2)c(N)cc2c(=O)c(C(=O)O)cn(C3CC3)c12, the MIC (Enterococcus faecium [21]) is reported as 0.13 µg/mL (≈ 0.366 µM), the MIC (Escherichia coli [14]) is reported as 0.03 µg/mL (≈ 0.0844 µM) and the MIC (Enterococcus faecalis [22]) is reported as 0.13 µg/mL (≈ 0.366 µM). It also gave an MIC (Escherichia coli [16]) of 0.03 µg/mL (≈ 0.0844 µM), an IC50 (Escherichia coli [17]) of 5.86 µg/mL (≈ 16.5 µM) and an MIC (Enterobacter cloacae) of 0.5 µg/mL (≈ 1.41 µM). The Geometric mean (Bacteria) was 0.122, the Geometric mean [1] was 0.268 and the MIC (Klebsiella pneumoniae) was 0.03 µg/mL (≈ 0.0844 µM). It also gave an MIC (Proteus vulgaris) of 8 µg/mL (≈ 22.5 µM), an MIC (Providencia stuartii) of 0.5 µg/mL (≈ 1.41 µM) and an MIC (Pseudomonas aeruginosa) of 1 µg/mL (≈ 2.81 µM). It also gave an MIC (Shigella) of 0.5 µg/mL (≈ 1.41 µM), an MIC (Staphylococcus aureus [3]) of 0.06 µg/mL (≈ 0.169 µM) and an MIC (Staphylococcus aureus [4]) of 0.06 µg/mL (≈ 0.169 µM). The MIC (Staphylococcus aureus [23]) was 1 µg/mL (≈ 2.81 µM), the MIC (Streptococcus pneumoniae [24]) was 1 µg/mL (≈ 2.81 µM) and the MIC (Staphylococcus aureus [25]) was 0.016 µg/mL (≈ 0.045 µM). For the same compound, the MIC (Enterococcus faecalis [6]) was 0.5 µg/mL (≈ 1.41 µM), the MIC [7] was 0.125 µg/mL (≈ 0.352 µM) and the MIC [8] was 0.125 µg/mL (≈ 0.352 µM).
